Results taken from ChEMBL document CHEMBL1127482 (J Med Chem, 1994).
*1 amine or outer side, *2 acyl side, *3 side chain or, on linkers, in order; H or OH if unused. Where a SMILES comes first, the peptide text is derived from it. Bridges are numbered along the chain shown (N, C = ends). X1 = O=C(CC1(S[*:2])CCCCC1)[*:1]

Experiments:
[1] = molecular target: Integrin alpha-IIb/beta-3 (Homo sapiens, UniProt P05106+P08514); assay: Binding affinity against integrin alpha 2b-beta 3 in enzyme linked immunosorbent assay (ELISA); type: protein-complex assay
Integrin alpha-IIb/beta-3, sequence (P05106 27-788 limits assumed): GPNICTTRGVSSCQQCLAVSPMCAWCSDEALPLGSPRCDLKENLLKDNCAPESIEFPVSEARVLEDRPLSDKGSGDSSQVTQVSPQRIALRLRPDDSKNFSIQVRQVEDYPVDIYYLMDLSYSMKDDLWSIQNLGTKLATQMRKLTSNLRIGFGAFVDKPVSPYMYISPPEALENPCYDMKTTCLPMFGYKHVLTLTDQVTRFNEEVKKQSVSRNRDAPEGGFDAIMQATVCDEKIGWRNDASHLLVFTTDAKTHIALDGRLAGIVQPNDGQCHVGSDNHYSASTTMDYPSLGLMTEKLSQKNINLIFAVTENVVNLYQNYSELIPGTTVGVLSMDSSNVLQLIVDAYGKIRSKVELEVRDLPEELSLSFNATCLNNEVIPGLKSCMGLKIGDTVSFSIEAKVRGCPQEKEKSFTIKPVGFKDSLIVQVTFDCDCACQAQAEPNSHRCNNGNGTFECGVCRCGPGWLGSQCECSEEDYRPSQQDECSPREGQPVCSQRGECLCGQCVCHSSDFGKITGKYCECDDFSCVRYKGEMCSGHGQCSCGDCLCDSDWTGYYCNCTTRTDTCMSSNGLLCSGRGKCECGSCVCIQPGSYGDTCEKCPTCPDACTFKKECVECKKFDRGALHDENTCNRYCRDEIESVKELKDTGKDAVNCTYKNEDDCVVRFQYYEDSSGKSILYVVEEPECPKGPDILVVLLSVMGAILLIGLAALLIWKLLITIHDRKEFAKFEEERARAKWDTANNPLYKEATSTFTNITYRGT
Integrin alpha-IIb/beta-3, sequence (P08514 32-887 limits assumed): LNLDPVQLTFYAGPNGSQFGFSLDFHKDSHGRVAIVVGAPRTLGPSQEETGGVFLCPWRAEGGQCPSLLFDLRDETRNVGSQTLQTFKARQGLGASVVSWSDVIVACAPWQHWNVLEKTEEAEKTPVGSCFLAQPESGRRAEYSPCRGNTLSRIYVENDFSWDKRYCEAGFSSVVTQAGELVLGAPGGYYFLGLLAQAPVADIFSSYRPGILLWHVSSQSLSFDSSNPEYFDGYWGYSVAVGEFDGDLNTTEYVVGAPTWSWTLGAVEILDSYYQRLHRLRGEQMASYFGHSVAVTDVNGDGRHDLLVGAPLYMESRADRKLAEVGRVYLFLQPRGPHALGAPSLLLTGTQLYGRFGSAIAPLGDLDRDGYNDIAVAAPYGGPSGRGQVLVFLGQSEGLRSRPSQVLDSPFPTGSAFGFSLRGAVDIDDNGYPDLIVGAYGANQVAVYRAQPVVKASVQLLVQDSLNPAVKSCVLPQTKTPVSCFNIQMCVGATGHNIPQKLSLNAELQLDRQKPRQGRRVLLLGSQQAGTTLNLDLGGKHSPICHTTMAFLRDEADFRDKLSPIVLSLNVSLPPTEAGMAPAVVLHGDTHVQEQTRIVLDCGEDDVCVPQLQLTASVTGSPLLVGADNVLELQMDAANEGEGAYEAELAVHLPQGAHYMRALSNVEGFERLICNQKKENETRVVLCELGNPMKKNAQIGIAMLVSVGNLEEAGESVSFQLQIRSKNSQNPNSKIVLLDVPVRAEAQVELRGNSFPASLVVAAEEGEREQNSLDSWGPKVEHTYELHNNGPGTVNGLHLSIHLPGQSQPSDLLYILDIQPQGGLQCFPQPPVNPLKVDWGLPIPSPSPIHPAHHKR
Integrin alpha-IIb/beta-3, sequence (P08514 891-1039 limits assumed): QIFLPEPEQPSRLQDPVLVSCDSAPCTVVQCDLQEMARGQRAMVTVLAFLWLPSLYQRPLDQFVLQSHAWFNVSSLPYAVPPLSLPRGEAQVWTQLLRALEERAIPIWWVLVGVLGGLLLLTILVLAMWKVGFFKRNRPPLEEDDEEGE
Method in brief: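 Purified human platelet αIIbβ3 (from outdated platelets, octyl glucoside extract) in TBS with 20 mM octyl glucoside, 2 mM MgCl2 and 2 mM CaCl2 binds to plate-coated human fibrinogen (10 µg/mL in TBS) with 10-fold serial peptide dilutions for 3 h at room temperature. Bound receptor is detected with rabbit anti-αIIbβ3, then HRP anti-rabbit IgG, with o-phenylenediamine/H2O2 at pH 5.0. IC50 is reported.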

Homo sapiens = species on record: Homo sapiens; assay: Inhibition of 10 uM ADP induced platelet aggregation in human platelet rich citreated plasma (PRP); type: functional
Method in brief: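 Aggregation is read as the increase in light transmission in an aggregometer, with platelets used within 3 h of collection. IC50 comes from regression of dose-response curves for inhibition of maximal aggregation, adjusted against a standard run in each experiment.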

Integrin alpha-V/beta-5 = Integrin alpha-V/beta-5 (Homo sapiens, UniProt P06756+P18084); assay: Binding affinity against integrin alpha V-beta5 in enzyme linked immunosorbent assay (ELISA); type: protein-complex assay
Method in brief: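 It is added to wells coated with human vitronectin in 0.1 M carbonate, pH 9.6, with 10-fold serial peptide dilutions for 3 h at room temperature. Detection uses rabbit anti-VnR, HRP anti-rabbit IgG and o-phenylenediamine/H2O2.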

Integrin alpha-5/beta-1 = Integrin alpha-5/beta-1 (Homo sapiens, UniProt P05556+P08648); assay: Binding affinity against integrin alpha5-beta1 in enzyme linked immunosorbent assay (ELISA); type: protein-complex assay
Integrin alpha-5/beta-1, sequence (P05556 21-798 limits assumed): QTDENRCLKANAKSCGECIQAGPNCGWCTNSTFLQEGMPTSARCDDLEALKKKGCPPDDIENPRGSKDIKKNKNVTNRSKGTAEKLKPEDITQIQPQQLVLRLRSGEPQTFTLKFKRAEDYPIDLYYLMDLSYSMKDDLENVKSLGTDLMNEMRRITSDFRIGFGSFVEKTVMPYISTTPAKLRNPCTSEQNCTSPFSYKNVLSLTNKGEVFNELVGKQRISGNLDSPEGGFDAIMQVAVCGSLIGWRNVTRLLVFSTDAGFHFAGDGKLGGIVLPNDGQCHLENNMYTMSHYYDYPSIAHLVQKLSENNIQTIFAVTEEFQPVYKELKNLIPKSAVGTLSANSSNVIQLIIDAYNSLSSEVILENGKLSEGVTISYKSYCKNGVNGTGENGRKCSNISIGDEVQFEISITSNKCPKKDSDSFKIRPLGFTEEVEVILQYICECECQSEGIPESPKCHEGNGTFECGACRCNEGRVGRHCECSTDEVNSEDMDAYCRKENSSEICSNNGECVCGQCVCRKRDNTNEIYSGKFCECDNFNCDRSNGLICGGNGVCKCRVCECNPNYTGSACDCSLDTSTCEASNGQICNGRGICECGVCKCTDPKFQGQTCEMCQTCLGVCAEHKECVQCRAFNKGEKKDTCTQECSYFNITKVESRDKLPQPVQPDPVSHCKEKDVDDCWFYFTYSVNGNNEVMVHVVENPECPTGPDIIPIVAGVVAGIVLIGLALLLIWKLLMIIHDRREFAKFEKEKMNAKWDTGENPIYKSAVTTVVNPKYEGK
Integrin alpha-5/beta-1, sequence (P08648 42-894 limits assumed): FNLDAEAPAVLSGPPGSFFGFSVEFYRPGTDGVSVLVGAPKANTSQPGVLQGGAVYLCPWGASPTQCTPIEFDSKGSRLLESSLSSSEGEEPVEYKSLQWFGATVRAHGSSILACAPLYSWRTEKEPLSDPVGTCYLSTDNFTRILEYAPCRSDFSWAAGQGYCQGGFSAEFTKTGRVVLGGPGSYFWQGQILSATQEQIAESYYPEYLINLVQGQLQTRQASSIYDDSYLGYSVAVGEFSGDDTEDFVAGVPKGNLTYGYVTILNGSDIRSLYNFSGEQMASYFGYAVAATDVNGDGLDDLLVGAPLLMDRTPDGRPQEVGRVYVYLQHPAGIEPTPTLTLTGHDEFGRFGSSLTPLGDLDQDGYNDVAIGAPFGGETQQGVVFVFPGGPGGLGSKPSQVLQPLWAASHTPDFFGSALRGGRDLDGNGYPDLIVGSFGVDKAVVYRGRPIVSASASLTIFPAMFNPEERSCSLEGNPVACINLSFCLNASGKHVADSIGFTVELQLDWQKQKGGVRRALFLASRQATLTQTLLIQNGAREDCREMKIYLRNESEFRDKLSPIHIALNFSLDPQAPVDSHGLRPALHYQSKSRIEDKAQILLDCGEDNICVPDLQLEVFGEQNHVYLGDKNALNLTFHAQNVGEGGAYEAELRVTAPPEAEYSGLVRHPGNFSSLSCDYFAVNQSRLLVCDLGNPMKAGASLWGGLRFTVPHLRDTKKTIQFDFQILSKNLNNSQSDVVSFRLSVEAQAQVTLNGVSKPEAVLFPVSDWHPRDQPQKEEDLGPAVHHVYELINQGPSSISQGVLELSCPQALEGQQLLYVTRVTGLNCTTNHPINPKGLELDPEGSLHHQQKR
Integrin alpha-5/beta-1, sequence (P08648 895-1049 limits assumed): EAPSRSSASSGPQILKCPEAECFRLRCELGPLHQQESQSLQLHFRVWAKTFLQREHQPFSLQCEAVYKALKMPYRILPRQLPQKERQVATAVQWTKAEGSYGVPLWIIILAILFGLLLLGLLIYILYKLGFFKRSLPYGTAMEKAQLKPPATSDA

Canis familiaris = species on record: Canis familiaris; assay: Effect of compound on template bleeding time in dogs; type: functional, Canis lupus familiaris

SMILES | IC50 [1] [nM] | IC50 (Homo sapiens) [nM] | IC50 (Integrin alpha-V/beta-5) [nM] | IC50 (Integrin alpha-5/beta-1) [nM] | Bleeding time (Canis familiaris) [min]
NC(N)=NCCC[C@H](NC(=O)[C@@H]1CSSC2(CCCCC2)[C@H](NC(=O)[C@@H](N)CCCN=C(N)N)C(=O)NCC(=O)N[C@@H](Cc2c[nH]cn2)C(=O)N[C@@H](CCCN=C(N)N)C(=O)NCC(=O)N[C@@H](CC(=O)O)C(=O)N[C@@H](Cc2ccccc2)C(=O)N[C@@H](CCCN=C(N)N)C(=O)N1)C(=O)O | 40 | 620 | – | – | –
N=C(N)NCCC[C@H](NC(=O)[C@@H]1CSSC2(CCCCC2)[C@H](NC(=O)[C@@H](N)CCCNC(=N)N)C(=O)NCC(=O)N[C@@H](Cc2c[nH]cn2)C(=O)N[C@@H](CCCNC(=N)N)C(=O)NCC(=O)N[C@@H](CC(=O)O)C(=O)N[C@@H](Cc2ccc(Cl)cc2)C(=O)N[C@@H](CCCNC(=N)N)C(=O)N1)C(=O)O | – | 730 | 15300 | 870 | –
CCCCOc1ccc(C[C@@H]2NC(=O)[C@H](CC(=O)O)NC(=O)CNC(=O)[C@H](CCCNC(=N)N)NC(=O)[C@H](Cc3c[nH]cn3)NC(=O)CNC(=O)[C@@H](NC(=O)[C@@H](N)CCCNC(=N)N)C3(CCCCC3)SSC[C@@H](C(=O)N[C@@H](CCCNC(=N)N)C(=O)O)NC(=O)[C@H](CCCNC(=N)N)NC2=O)cc1 | 30 | 350 | – | – | –
COc1ccc(C[C@@H]2NC(=O)[C@H](CC(=O)O)NC(=O)CNC(=O)[C@H](CCCCN)NC(=O)[C@@H]3CCCN3C(=O)[C@H](CC(N)=O)NC(=O)[C@@H](NC(C)=O)CSSC[C@@H](C(N)=O)NC(=O)[C@H](CCCN=C(N)N)NC2=O)cc1 | – | – | – | – | 3.5
CC(C)C[C@@H]1NC(=O)[C@H](CC(=O)O)NC(=O)CNC(=O)[C@H](CCCNC(=N)N)NC(=O)[C@H](Cc2c[nH]cn2)NC(=O)CNC(=O)[C@@H](NC(=O)[C@@H](N)CCCNC(=N)N)C2(CCCC2)SSC[C@@H](C(=O)N[C@@H](CCCNC(=N)N)C(=O)O)NC(=O)[C@H](CCCNC(=N)N)NC1=O | 30 | 4100 | 340 | – | –
NC(N)=NCCC[C@H](NC(=O)[C@@H]1CSSC2(CCCCC2)[C@H](NC(=O)[C@@H](N)CCCN=C(N)N)C(=O)NCC(=O)N[C@@H](Cc2c[nH]cn2)C(=O)N[C@@H](CCCN=C(N)N)C(=O)NCC(=O)N[C@@H](CC(=O)O)C(=O)N[C@@H](Cc2ccc3ccccc3c2)C(=O)N[C@@H](CCCN=C(N)N)C(=O)N1)C(=O)O | 70 | 440 | – | 7720 | –
CC(C)C[C@@H]1NC(=O)[C@H](CC(=O)O)NC(=O)CNC(=O)[C@H](CCCNC(=N)N)NC(=O)[C@H](Cc2c[nH]cn2)NC(=O)CNC(=O)CC2(CCCCC2)SSC[C@@H](C(=O)N[C@@H](C)C(=O)O)NC(=O)[C@H](CCCNC(=N)N)NC1=O (GHRGDLRCA-OH; linker N-8 via X1) | 20 | 5900 | 10000 | – | –
COc1ccc(C[C@@H]2NC(=O)[C@H](CC(=O)O)NC(=O)CNC(=O)[C@H](CCCNC(=N)N)NC(=O)[C@@H]3CCCN3C(=O)[C@H](CC(N)=O)NC(=O)[C@@H](NC(C)=O)CSSC[C@@H](C(N)=O)NC(=O)[C@H](CC(C)C)NC2=O)cc1 | – | – | – | – | 21
CC(C)C[C@@H]1NC(=O)[C@H](CC(=O)O)NC(=O)CNC(=O)[C@H](CCCNC(=N)N)NC(=O)[C@H](Cc2c[nH]cn2)NC(=O)CNC(=O)[C@@H](NC(=O)[C@@H](N)CCCNC(=N)N)C(C)(C)SSC[C@@H](C(=O)N[C@@H](CCCNC(=N)N)C(=O)O)NC(=O)[C@H](CCCNC(=N)N)NC1=O | 40 | 9600 | 4930 | – | –
COc1ccc(C[C@@H]2NC(=O)[C@H](CC(=O)O)NC(=O)CNC(=O)[C@H](CCCN=C(N)N)NC(=O)[C@@H]3CCCN3C(=O)[C@H](CC(N)=O)NC(=O)[C@@H](NC(C)=O)CSSC[C@@H](C(N)=O)NC(=O)[C@H](CCCN=C(N)N)NC2=O)cc1 | – | – | – | – | 3
COc1ccc(C[C@@H]2NC(=O)[C@H](CC(=O)O)NC(=O)CNC(=O)[C@H](CCCNC(=N)N)NC(=O)[C@@H]3CCCN3C(=O)[C@H](CC(N)=O)NC(=O)[C@@H](NC(C)=O)CSSC[C@@H](C(N)=O)NC(=O)[C@H](CCC(=O)O)NC2=O)cc1 | – | – | – | – | > 30
CC(C)C[C@@H]1NC(=O)[C@H](CC(=O)O)NC(=O)CNC(=O)[C@H](CCCNC(=N)N)NC(=O)[C@H](Cc2c[nH]cn2)NC(=O)CNC(=O)[C@H](NC(=O)[C@@H](N)CCCNC(=N)N)C(C)(C)SSC[C@@H](C(=O)N[C@@H](CCCNC(=N)N)C(=O)O)NC(=O)[C@H](CCCNC(=N)N)NC1=O | 150 | 4100 | 10000 | – | –
COc1ccc(C[C@@H]2NC(=O)[C@H](CC(=O)O)NC(=O)CNC(=O)[C@H](CCCN=C(N)N)NC(=O)[C@H](Cc3c[nH]cn3)NC(=O)[C@H](CCCN=C(N)N)NC(=O)[C@@H](NC(=O)[C@@H](N)CCCN=C(N)N)C3(CCCCC3)SSC[C@@H](C(=O)N[C@@H](CCCN=C(N)N)C(=O)O)NC(=O)[C@H](CCCN=C(N)N)NC2=O)cc1 | 70 | 440 | – | – | –
COc1ccc(C[C@@H]2NC(=O)[C@H](CC(=O)O)NC(=O)CNC(=O)[C@H](CCCNC(=N)N)NC(=O)[C@@H]3CCCN3C(=O)[C@H](CC(N)=O)NC(=O)[C@@H](NC(C)=O)CSSC[C@@H](C(N)=O)NC(=O)[C@H](C)NC2=O)cc1 | – | – | – | – | >30
CC[C@H](C)[C@@H]1NC(=O)[C@@H](NC(C)=O)CSSC[C@@H](C(N)=O)NC(=O)[C@H](CCCN=C(N)N)NC(=O)[C@H](Cc2ccc([N+](=O)[O-])cc2)NC(=O)[C@H](CC(=O)O)NC(=O)CNC(=O)[C@H](CCCN=C(N)N)NC(=O)[C@@H]2CCCN2C1=O | 430 | 210 | 4300 | 1200 | –
NC(N)=NCCC[C@H](NC(=O)[C@@H]1CSSC2(CCCCC2)[C@H](NC(=O)[C@@H](N)CCCN=C(N)N)C(=O)NCC(=O)N[C@@H](Cc2c[nH]cn2)C(=O)N[C@@H](CCCN=C(N)N)C(=O)NCC(=O)N[C@@H](CC(=O)O)C(=O)N[C@@H](c2ccccc2)C(=O)N[C@@H](CCCN=C(N)N)C(=O)N1)C(=O)O | 20 | 680 | – | – | –
CC(C)C[C@@H]1NC(=O)[C@H](CC(=O)O)NC(=O)CNC(=O)[C@H](CCCNC(=N)N)NC(=O)[C@H](Cc2c[nH]cn2)NC(=O)CNC(=O)[C@@H](NC(=O)[C@@H](N)CCCNC(=N)N)C2(CCCCC2)SSC[C@@H](C(=O)N[C@@H](CCCNC(=N)N)C(=O)O)NC(=O)[C@H](CCCNC(=N)N)NC1=O | 400 | 3000 | 1580 | – | –

Second part, led by results:

IC50 [1] [nM] | IC50 (Homo sapiens) [nM] | IC50 (Integrin alpha-V/beta-5) [nM] | IC50 (Integrin alpha-5/beta-1) [nM] | SMILES | Bleeding time (Canis familiaris) [min]
20 | – | 1050 | 980 | COc1ccc(C[C@@H]2NC(=O)[C@H](CC(=O)O)NC(=O)CNC(=O)[C@H](CCCNC(=N)N)NC(=O)[C@H](Cc3c[nH]cn3)NC(=O)CNC(=O)[C@@H](NC(=O)[C@@H](N)CCCNC(=N)N)C3(CCCCC3)SSC[C@@H](C(=O)N[C@@H](CCCNC(=N)N)C(=O)O)NC(=O)[C@H](CCCNC(=N)N)NC2=O)cc1 | –
2 | 280 | – | – | CC[C@H](C)[C@@H]1NC(=O)[C@H](NC(C)=O)C(C)(C)SSC[C@@H](C(N)=O)NC(=O)[C@H](CCCNC(=N)N)NC(=O)[C@H](Cc2ccc(OC)cc2)NC(=O)[C@H](CC(=O)O)NC(=O)CNC(=O)[C@H](CCCNC(=N)N)NC(=O)[C@@H]2CCCN2C1=O | –
16 | – | > 10000 | 6000 | CCCCOc1ccc(C[C@@H]2NC(=O)[C@H](CC(=O)O)NC(=O)CNC(=O)[C@H](CCCNC(=N)N)NC(=O)[C@@H]3CCCN3C(=O)[C@H]([C@@H](C)CC)NC(=O)[C@@H](NC(C)=O)CSSC[C@@H](C(N)=O)NC(=O)[C@H](CCCNC(=N)N)NC2=O)cc1 | –
17 | 840 | 4800 | – | CC(=O)N[C@H]1CSSC[C@@H](C(N)=O)NC(=O)[C@H](CCCN=C(N)N)NC(=O)[C@H](Cc2ccc([N+](=O)[O-])cc2)NC(=O)[C@H](CC(=O)O)NC(=O)CNC(=O)[C@H](CCCN=C(N)N)NC(=O)[C@@H]2CCCN2C(=O)[C@H](CC(N)=O)NC1=O | –
14 | 450 | 10000 | 2100 | CC[C@H](C)[C@@H]1NC(=O)[C@@H](NC(C)=O)CSSC[C@@H](C(N)=O)NC(=O)[C@H](CCCN=C(N)N)NC(=O)[C@H](Cc2ccccc2)NC(=O)[C@H](CC(=O)O)NC(=O)CNC(=O)[C@H](CCCN=C(N)N)NC(=O)[C@@H]2CCCN2C1=O (Ac-CIPRGDFRC-NH2; disulfide 1-9) | –
4 | 220 | 8400 | 10000 | CCOc1ccc(C[C@@H]2NC(=O)[C@H](CC(=O)O)NC(=O)CNC(=O)[C@H](CCCN=C(N)N)NC(=O)[C@@H]3CCCN3C(=O)[C@H](CC(N)=O)NC(=O)[C@@H](NC(C)=O)CSSC[C@@H](C(N)=O)NC(=O)[C@H](CCCN=C(N)N)NC2=O)cc1 | –
3 | – | > 10000 | 4500 | CC[C@H](C)[C@@H]1NC(=O)[C@@H](NC(C)=O)CSSC[C@@H](C(N)=O)NC(=O)[C@H](CCCNC(=N)N)NC(=O)[C@H](Cc2ccc(O)cc2)NC(=O)[C@H](CC(=O)O)NC(=O)CNC(=O)[C@H](CCCNC(=N)N)NC(=O)[C@@H]2CCCN2C1=O (Ac-CIPRGDYRC-NH2; disulfide 1-9) | –
10 | – | 4030 | 4190 | N=C(N)NCCC[C@H](NC(=O)[C@@H]1CSSC2(CCCCC2)[C@H](NC(=O)[C@@H](N)CCCNC(=N)N)C(=O)NCC(=O)N[C@@H](Cc2c[nH]cn2)C(=O)N[C@@H](CCCNC(=N)N)C(=O)NCC(=O)N[C@@H](CC(=O)O)C(=O)N[C@@H](Cc2ccc(I)cc2)C(=O)N[C@@H](CCCNC(=N)N)C(=O)N1)C(=O)O | –
